Where “and” joins values, the source holds several entries; their conditions need not be identical. Identical values can stand only once.
Tests used:
[1] = biological target: T1, Transient receptor potential cation channel subfamily V member 1 (Rattus norvegicus, UniProt O35433); test: Antagonist activity against capsaicin-induced 45calcium ion uptake in CHO cells expressing rat TRPV1; format: functional, cell-based
In short: (§1)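 CHO cells recombinantly expressing rat TRPV1; inhibition of 45Ca2+ uptake triggered by capsaicin or by acid, pH 5. Functional IC50 in nM, averaged over at least two independent experiments, each with three replicates per concentration.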

[2] = biological target: T1, Transient receptor potential cation channel subfamily V member 1; test: Antagonist activity against acid-induced 45calcium ion uptake in CHO cells expressing rat TRPV1 at pH5; format: functional, cell-based; in short: as §1

T1 sequence (O35433 whole entry): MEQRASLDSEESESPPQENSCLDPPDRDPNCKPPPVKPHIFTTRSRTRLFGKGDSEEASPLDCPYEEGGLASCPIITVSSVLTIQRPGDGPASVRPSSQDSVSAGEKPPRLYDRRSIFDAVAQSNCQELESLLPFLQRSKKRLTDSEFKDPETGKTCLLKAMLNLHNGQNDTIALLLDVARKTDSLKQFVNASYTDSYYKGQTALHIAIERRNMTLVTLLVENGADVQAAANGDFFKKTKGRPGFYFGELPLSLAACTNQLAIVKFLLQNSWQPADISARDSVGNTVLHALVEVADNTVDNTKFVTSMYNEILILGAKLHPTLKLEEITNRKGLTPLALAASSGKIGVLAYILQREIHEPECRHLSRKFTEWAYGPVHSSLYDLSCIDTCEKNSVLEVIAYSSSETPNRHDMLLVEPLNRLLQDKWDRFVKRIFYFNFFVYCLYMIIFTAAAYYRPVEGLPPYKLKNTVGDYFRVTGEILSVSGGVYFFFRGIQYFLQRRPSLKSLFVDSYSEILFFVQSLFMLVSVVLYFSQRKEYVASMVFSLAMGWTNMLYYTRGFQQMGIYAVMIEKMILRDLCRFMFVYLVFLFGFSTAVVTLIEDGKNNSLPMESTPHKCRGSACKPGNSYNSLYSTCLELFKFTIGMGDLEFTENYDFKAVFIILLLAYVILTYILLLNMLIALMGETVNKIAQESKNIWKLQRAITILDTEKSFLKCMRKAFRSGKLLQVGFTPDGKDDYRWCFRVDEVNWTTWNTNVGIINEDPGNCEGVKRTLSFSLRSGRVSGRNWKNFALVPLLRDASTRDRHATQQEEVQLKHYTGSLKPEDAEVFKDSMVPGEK

Row | IC50 [1] [nM] | IC50 [2] | SMILES
1 | 221 | 310 nM | FC(F)(F)c1ccc2[nH]c(N3CCN(c4ncccc4I)CC3)nc2c1
2 | 1900 | 308 nM | Nc1ccc(-c2cc(C(F)(F)F)cc3[nH]c(N4CCN(c5ncccc5C(F)(F)F)CC4)nc23)cc1
3 | 129 | 51 nM | FC(F)(F)c1cc(-c2cnccn2)c2nc(N3CCN(c4ncccc4C(F)(F)F)CC3)[nH]c2c1
4 | 26 | 22 nM | FC(F)(F)c1cc(-c2cc3ccccc3s2)c2nc(N3CCN(c4ncccc4C(F)(F)F)CC3)[nH]c2c1
5 | 71 | 52 nM | Fc1ccc(Cc2cc(C(F)(F)F)cc3[nH]c(N4CCN(c5ncccc5C(F)(F)F)CC4)nc23)cc1F
6 | 581 | 832 nM | CC(=O)c1cnc(N2CCN(c3nc4cc(C(F)(F)F)ccc4[nH]3)CC2)c(Cl)c1
7 | 10 | 9 nM | FC(F)(F)c1cc(C2CCC(C(F)(F)F)CC2)c2nc(N3CCN(c4ncccc4C(F)(F)F)CC3)[nH]c2c1 (configuration not stated)
8 | 461 | 652 nM | CC(O)c1cnc(N2CCN(c3nc4ccc(C(F)(F)F)cc4[nH]3)CC2)c(Cl)c1 (racemic)
9 | 3300 | > 4000 nM | N#Cc1ccc2[nH]c(N3CCN(c4ncccc4C(F)(F)F)CC3)nc2c1
10 | 111 | 99 nM | COc1ccc(-c2cc(C(F)(F)F)cc3[nH]c(N4CCN(c5ncccc5C(F)(F)F)CC4)nc23)cn1
11 | 1140 | 351 nM | Fc1ccc(-c2ccc3[nH]c(N4CCN(c5ncccc5C(F)(F)F)CC4)nc3c2)cc1F
12 | 98 | 33 nM | C[C@@H]1CN(c2ncc(N)cc2Cl)CCN1c1nc2c(-c3ccc(F)cc3)cc(C(F)(F)F)cc2[nH]1
13 | 108 | 69 nM | CN(C)c1ccc(-c2cc(C(F)(F)F)cc3[nH]c(N4CCN(c5ncccc5C(F)(F)F)CC4)nc23)cc1
14 | 51 | 37 nM | FC(F)(F)c1ccc(-c2cc(C(F)(F)F)cc3[nH]c(N4CCN(c5ncccc5C(F)(F)F)CC4)nc23)cc1
15 | 87 | 310 nM | CC(C)(C)c1ccc2nc(N3CCN(c4ncccc4Cl)CC3)[nH]c2c1
16 | 0.3 | 0.3 nM | COC(=O)c1cnc(N2CCN(c3nc4c(-c5cc(F)c(F)c(F)c5)cc(C(F)(F)F)cc4[nH]3)[C@H](C)C2)c(Cl)c1
17 | 648 | > 4000 nM | CC[C@@H]1CN(c2ncccc2C(F)(F)F)CCN1c1nc2cc(C(F)(F)F)ccc2[nH]1
18 | 131 | 74 nM | FC(F)(F)c1cc(Br)c2nc(N3CCN(c4ncccc4C(F)(F)F)CC3)[nH]c2c1
19 | 3.4 | 3.3 nM | C[C@@H]1CN(c2ncc(Br)cc2Cl)CCN1c1nc2c(-c3cc(F)c(F)c(F)c3)cc(C(F)(F)F)cc2[nH]1
20 | 50 | 95 nM | FC(F)(F)c1cc(N2CCOCC2)c2[nH]c(N3CCN(c4ncccc4C(F)(F)F)CC3)nc2c1
21 | 493 | > 40000 nM | CNC(=O)c1cnc(N2CCN(c3nc4ccc(C(F)(F)F)cc4[nH]3)CC2)c(Cl)c1
22 | 325 | 120 nM | FC(F)(F)c1cc(C(F)(F)F)c2[nH]c(N3CCN(c4ncccc4C(F)(F)F)CC3)nc2c1
23 |  | > 4000 nM | Cc1ccc2[nH]c(N3CCN(c4ncccc4C(F)(F)F)CC3)nc2c1
24 | 123 | 194 nM | FC(F)(F)c1cccnc1N1CCN(c2nc3ccc(Br)cc3[nH]2)CC1

Row | IC50 [1] [nM] | IC50 [2] | SMILES
25 | 2380 | 2850 nM | FC(F)(F)c1ccc2[nH]c(N3CCN(c4ccncc4C(F)(F)F)CC3)nc2c1
26 | 2.1 | 1.1 nM | C[C@@H]1CN(c2ncc(CO)cc2Cl)CCN1c1nc2cc(C(F)(F)F)cc(NC(=O)OC(C)(C)C)c2[nH]1
27 | 373 | 221 nM | FC(F)(F)c1cc(-c2cccs2)c2[nH]c(N3CCN(c4ncccc4C(F)(F)F)CC3)nc2c1
28 | > 40000 | 1270 nM | FC(F)(F)c1ccc2[nH]c(N3CCN(c4c(Cl)cccc4Cl)CC3)nc2c1
29 | 94 | 141 nM | FC(F)(F)c1ccc(CNc2cc3[nH]c(N4CCN(c5ncccc5C(F)(F)F)CC4)nc3cc2C(F)(F)F)cc1
30 | 2060 | 406 nM | FC(F)(F)c1ccc2nc(N3CCN(c4ccccc4C(F)(F)F)CC3)[nH]c2c1
31 |  | 301 nM | FC(F)(F)c1ccc2nc(N3CCN(c4ncccc4C(F)(F)F)CC3)[nH]c2c1
32 | 267 | 188 nM | FC(F)(F)c1cc(-c2ccncc2)c2[nH]c(N3CCN(c4ncccc4C(F)(F)F)CC3)nc2c1
33 | 767 | 254 nM | C[C@H]1CN(c2nc3c(-c4cc(F)c(F)c(F)c4)cc(C(F)(F)F)cc3[nH]2)CCN1c1ncccc1Br
34 | 402 | 1140 nM | Cc1cccnc1N1CCN(c2nc3ccc(C(F)(F)F)cc3[nH]2)CC1
35 | 688 | 454 nM | FC(F)(F)c1cc(-c2nccs2)c2nc(N3CCN(c4ncccc4C(F)(F)F)CC3)[nH]c2c1
36 | 8240 | 201 nM | FC(F)(F)c1ccc(-c2cc3[nH]c(N4CCN(c5ncccc5C(F)(F)F)CC4)nc3cc2C(F)(F)F)cc1
37 | 7 | 6.7 nM | C[C@@H]1CN(c2ncc(CO)cc2Cl)CCN1c1nc2c(NCc3ccccc3)cc(C(F)(F)F)cc2[nH]1
38 | 1370 | 1990 nM | FC(F)(F)c1ccc2nc(N3CCN(c4c(Cl)cncc4Cl)CC3)[nH]c2c1
39 | 104 | 75 nM | C[C@H]1CN(c2ncccc2Br)CCN1c1nc2c(-c3cc(F)c(F)c(F)c3)cc(C(F)(F)F)cc2[nH]1
40 | 1.4 | 0.7 nM | C[C@@H]1CN(c2ncc(CO)cc2C(F)(F)F)CCN1c1nc2c(-c3cc(F)c(F)c(F)c3)cc(C(F)(F)F)cc2[nH]1
41 | 166 | 43 nM | FC(F)(F)c1cc2[nH]c(N3CCN(c4ncccc4C(F)(F)F)CC3)nc2cc1Br
42 | 30 | 9.2 nM | C[C@@H]1CN(c2ncc(NC(=O)CO)cc2Cl)CCN1c1nc2c(-c3ccc(F)cc3)cc(C(F)(F)F)cc2[nH]1
43 | 48 | 35 nM | C[C@@H]1CN(c2ncccc2C(F)(F)F)CCN1c1nc2ccc(C(F)(F)F)cc2[nH]1
44 | 0.6 | 2.3 nM | C[C@@H]1CN(c2ncc([C@@H](C)O)cc2Cl)CCN1c1nc2c(-c3cc(F)c(F)c(F)c3)cc(C(F)(F)F)cc2[nH]1
45 | 1660 | 878 nM | O=[N+]([O-])c1cc(C(F)(F)F)cc2[nH]c(N3CCN(c4ncccc4C(F)(F)F)CC3)nc12
46 |  | > 4000 nM | CCC[C@@H]1CN(c2ncccc2C(F)(F)F)CCN1c1nc2cc(C(F)(F)F)ccc2[nH]1
47 | 430 | 1000 nM | NC(=O)c1cnc(N2CCN(c3nc4cc(C(F)(F)F)ccc4[nH]3)CC2)c(Cl)c1
48 | > 5640 | 11900 nM | FC(F)(F)c1ccnc(N2CCN(c3nc4cc(C(F)(F)F)ccc4[nH]3)CC2)c1

Row | IC50 [1] [nM] | IC50 [2] | SMILES
49 | 4.3 | 1.8 nM | C[C@@H]1CN(c2nc3c(-c4cc(F)c(F)c(F)c4)cc(C(F)(F)F)cc3[nH]2)CCN1c1ncccc1Br
50 | 1230 | > 4000 nM | COC(=O)c1ccc2nc(N3CCN(c4ncccc4C(F)(F)F)CC3)[nH]c2c1
51 | 3910 | 8030 nM | FC(F)(F)c1ccc2[nH]c(N3CCN(c4ccncc4Cl)CC3)nc2c1
52 | 577 | 151 nM and 157 nM | FC(F)(F)c1ccc2nc(N3CCN(c4ncccc4C(F)(F)F)CC3)n(Cc3ccccc3)c2c1
53 | 1.3 | 1.7 nM | C=Cc1cnc(N2CCN(c3nc4c(-c5cc(F)c(F)c(F)c5)cc(C(F)(F)F)cc4[nH]3)[C@H](C)C2)c(Cl)c1
54 | 141 | 68 nM | FC(F)(F)c1cc(-c2ccccc2)c2nc(N3CCN(c4ncccc4C(F)(F)F)CC3)[nH]c2c1
55 | 2.6 | 3 nM | C[C@H](O)c1cnc(N2CCN(c3nc4c(-c5cc(F)c(F)c(F)c5)cc(C(F)(F)F)cc4[nH]3)[C@H](C)C2)c(Cl)c1
56 | 1130 | 17300 nM | FC(F)(F)c1cccnc1N1CCN(c2nc3ccc(Cl)cc3[nH]2)CC1
57 | 64 | 98 nM | OCc1cnc(N2CCN(c3nc4ccc(C(F)(F)F)cc4[nH]3)CC2)c(Cl)c1
58 | 6.7 | 2.6 nM | C[C@@H]1CN(c2ncccc2Br)CCN1c1nc2c(-c3cc(F)c(F)c(F)c3)cc(C(F)(F)F)cc2[nH]1
59 | 2.8 | 3.7 nM | C[C@@H]1CN(c2ncc(C(O)c3ccccc3)cc2C(F)(F)F)CCN1c1nc2c(-c3cc(F)c(F)c(F)c3)cc(C(F)(F)F)cc2[nH]1 (some centres not stated)
60 | 1.5 | 1 nM | CC(O)c1cnc(N2CCN(c3nc4c(-c5cc(F)c(F)c(F)c5)cc(C(F)(F)F)cc4[nH]3)[C@H](C)C2)c(C(F)(F)F)c1 (mixture of isomers)
61 | > 40000 | > 40000 nM | FC(F)(F)c1ccc2[nH]c(N3CCN(c4cccc(C(F)(F)F)n4)CC3)nc2c1
62 | 183 | 282 nM | CC(C)(C)c1ccc2[nH]c(N3CCN(c4ncccc4C(F)(F)F)CC3)nc2c1
63 | 11300 | > 40000 nM | FC(F)(F)c1ccc(N2CCN(c3nc4cc(C(F)(F)F)ccc4[nH]3)CC2)nc1
64 | 26 | 21 nM | FC(F)(F)Oc1cccc(-c2cc(C(F)(F)F)cc3[nH]c(N4CCN(c5ncccc5C(F)(F)F)CC4)nc23)c1
65 | 185 | 140 nM | FC(F)(F)c1cc(/C=C/c2ccccc2)c2[nH]c(N3CCN(c4ncccc4C(F)(F)F)CC3)nc2c1
66 | 6290 | 7080 nM | N#Cc1cccnc1N1CCN(c2nc3cc(C(F)(F)F)ccc3[nH]2)CC1
67 | 29 | 21 nM | FC(F)(F)c1cc(N2CCCCC2)c2[nH]c(N3CCN(c4ncccc4C(F)(F)F)CC3)nc2c1
68 | 1550 | 884 nM | FC(F)(F)c1cnc2nc(N3CCN(c4ncccc4C(F)(F)F)CC3)[nH]c2c1
69 | 2110 | > 40000 nM | FC(F)(F)c1ccc2[nH]c(N3CCN(c4ncncc4Cl)CC3)nc2c1
70 |  | > 4000 nM | Nc1cc(C(F)(F)F)cc2[nH]c(N3CCN(c4ncccc4C(F)(F)F)CC3)nc12
71 |  | 4 nM | CC(C)(C)c1ccc(-c2cc(C(F)(F)F)cc3[nH]c(N4CCN(c5ncccc5C(F)(F)F)CC4)nc23)cc1
